T cell HTS = modulates CD8 T cell binding to vesicles. 0.068% of 330,000 active. AID 2052. response (vesicle binding), % at 7 µM. 2C CD8+ T cell-vesicle binding, flow cytometry; hits give low values;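 active = response, share of CD8 T cells binding vesicles, and their 90th percentile fluorescence all below set limits, cut at about 80% in these data, passing the limit was not always enough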;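 note: values below 100% mean blocked vesicle binding to the CD8+ T cells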
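material = purified 2C TCR transgenic mouse naive CD8+ T cells | controls = Unloaded micro-vesicles (low), QL9 vesicles with 0.7% DMSO (high) | detection = cytometric PE anti-B7-1 and Alexa647 anti-CD8 signals after 1% paraformaldehyde fixation | incubation = binding step 1.5 h, 37 °C, antibody labelling 20 min, ice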
Myeloid diff MLP = myeloid differentiation induction; ER-HoxA9 myeloid progenitors, lysozyme-GFP differentiation, flow cytometry; calls only at 10 µM; 1% of 360,000 active;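 active = normalized GFP-positive differentiation at or above the plate's own cutoff, the solvent-only control mean plus 3 SD; inconclusive = no clear call, values can overlap the other calls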;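 note: cells exposed to compound for four days before flow analysis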
Vif imaging = HIV Vif inhibition. HEK293T cells, Vif self-association by quenched fluorescence, imaging, 24 h. inhibition, % at 7.49 µM. 0.35% of 340,000 active. AID 602346; in the data active = inhibition above about 50%, passing the limit was not always enough; inconclusive = no clear call, values can overlap the other calls; inactive = below about 31%
Casp6 inh = inhibitors of human caspase-6. P55212. purified caspase-6, Z-VEID-R110 cleavage fluorescence. inhibition, % at 12.5 µM. 0.53% of 350,000 active. AID 686996;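 active = mean inhibition across replicates at least about 35%, with every replicate also reaching that limit, limit read from the data; inconclusive = only one of the two criteria met; inactive = neither criterion met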
Target sequence (P55212 24-179 limits assumed): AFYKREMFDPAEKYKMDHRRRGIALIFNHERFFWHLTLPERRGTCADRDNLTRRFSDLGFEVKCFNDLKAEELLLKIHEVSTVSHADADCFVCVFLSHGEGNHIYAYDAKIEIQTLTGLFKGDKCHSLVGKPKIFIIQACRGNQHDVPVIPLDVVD
Target sequence (P55212 194-293 limits assumed): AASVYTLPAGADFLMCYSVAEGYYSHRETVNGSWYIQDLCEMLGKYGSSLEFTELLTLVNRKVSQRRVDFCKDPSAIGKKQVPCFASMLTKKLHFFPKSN
Myeloid diff = promotes myeloid progenitor differentiation; shares compounds with Myeloid diff MLP; ER-HoxA9 myeloid progenitors, GFP/Mac1 double-positive flow; calls only; 2% of 2,300 active;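 active = share of green or green-and-red cells above 9 and 9% in run 1 or 4 and 3% in run 2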
GFP autofluor = compound fluorescence in myeloid differentiation counter-screen; shares compounds with Myeloid diff MLP; ER-HoxA9 myeloid progenitors, no estrogen, GFP autofluorescence flow cytometry; vehicle wells 0%, positive control 100%; fluorescence response, % (concentration not given with the values); 7.4% of 2,300 active; AID 651707;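 active = over 5% cells positive for green fluorescent reporter, or over 2% positive for both it and APC stain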
Calls only; 0 = inactive; ? = inconclusive; - = no result given; + = active, no number. Sampled rows, rich in hits. Any-hit rate of the full collection: about 1.4%.

SMILES | T cell HTS | Myeloid diff MLP | Vif imaging | Casp6 inh | Myeloid diff | GFP autofluor
CC(=O)c1sc(NC(=O)CCS(=O)(=O)c2ccc(C)cc2)nc1C | 0 | 0 | 0 | 0 | 0 | 0
COc1ccc(C[C@H]2CCc3cnnn3COC[C@@H](Cc3ccccc3)NC2=O)cc1 | - | - | - | 0 | - | -
O=C(C[C@H]1C=C[C@@H](NS(=O)(=O)c2ccc(F)cc2)[C@@H](CO)O1)NCCN1CCCCC1 | - | - | - | 0 | - | -
CN(C)C(=O)[C@@]1(Cc2ccccc2N=[N+]=[N-])N=C(c2ccc(OCCCO)cc2)O[C@H]1c1ccccc1N=[N+]=[N-] | - | - | - | 0 | - | -
NC(=O)[C@@H]1[C@H]2C(=O)O[C@H](c3ccccc3)[C@H](c3ccccc3)N2[C@H](c2ccc(O)cc2)[C@@]12C(=O)Nc1ccc(C#CC3(O)CCCCCC3)cc12 | - | - | - | 0 | - | -
Cc1ccc(C(C(=O)NC2CCCCC2)N(Cc2cccnc2)C(=O)C2COc3ccccc3O2)o1 (centres undefined) | 0 | + | 0 | - | 0 | 0
COc1ccc(C(=O)NC2CCCCCC2)cc1S(=O)(=O)N1CCCc2ccccc21 | 0 | 0 | 0 | - | 0 | 0
C[C@@H]1CN([C@@H](C)CO)C(=O)Cc2cc(NC(=O)Nc3cccc4ccccc34)ccc2O[C@@H]1CN(C)C(=O)Nc1ccccc1 | - | - | - | 0 | - | -
CCOC(=O)C1=C(CN2c3ccccc3CC2C)NC(=O)NC1c1ccccc1 (centres undefined) | 0 | + | - | - | 0 | 0
COc1ccc(C(=O)N[C@H](C(=O)Nc2cccc(S(=O)(=O)N3CCOCC3)c2)C(C)C)cc1 | - | + | 0 | 0 | 0 | 0
CCCOc1ccc([C@@H]2C3CN(C(=O)OCC)CC=C3C(C#N)=C(N)C2(C#N)C#N)cc1OC (some centres undefined) | 0 | + | 0 | 0 | 0 | 0
COCCNc1nc2c(-c3cccc(C(F)(F)F)c3)nnn2c2ccccc12 | 0 | 0 | 0 | 0 | - | -
O=c1oc2ccc(Cl)cc2nc1/C=C(\O)c1ccco1 | 0 | + | 0 | 0 | 0 | 0
C#CCNc1c2c(nc3nnnn13)CCCC2 | 0 | 0 | 0 | 0 | - | -
Cc1ccc2nc(NC(=O)CSCC(=O)OCC(=O)c3ccccc3)sc2c1 | 0 | + | 0 | - | 0 | 0
CCN1C(=O)[C@H]2[C@H]3CN=C(SCc4ccccc4)N3[C@@](Cc3ccccc3)(C(=O)OC)[C@H]2C1=O | - | 0 | 0 | 0 | 0 | 0
CC(=O)Nc1cc(-c2ccccc2Cl)cn2c(-c3ccc(S(C)(=O)=O)cc3)cnc12 | - | + | 0 | 0 | 0 | 0
COc1ccc(-c2csc3ncn(-c4ccccc4OC)c(=O)c23)cc1OC | 0 | + | 0 | - | 0 | 0
CCOc1cc(C(=S)N2CCOCC2)ccc1OC(=O)/C=C/c1ccc(OC)c(OC)c1 | 0 | 0 | 0 | - | 0 | 0
Cc1ccc(CSCC(=O)N2CCN(c3ccc(F)cc3)CC2)cc1 | 0 | 0 | 0 | - | 0 | 0
CC1CC(C)CN(c2ncc3c(n2)CC(c2ccccc2)CC3=O)C1 (centres undefined) | 0 | + | 0 | - | 0 | 0
COc1ccc(C(=O)CC(=O)C(=O)Nc2ccc(Cl)cc2)cc1 | 0 | 0 | 0 | 0 | - | -
N#C/C(=C\c1ccc(O)c(O)c1)C(=O)N1CCCC1 | 0 | 0 | 0 | 0 | - | -
O=C(C[C@H]1CC[C@@H](NC(=O)C2CCC2)[C@@H](CO)O1)NCCCN1CCOCC1 | - | - | - | 0 | - | -
CN1C(=O)NC(c2ccccc2[N+](=O)[O-])C2=C1CC(C)(C)CC2=O (centres undefined) | 0 | 0 | 0 | 0 | - | -
SMILES | T cell HTS | Myeloid diff MLP | Vif imaging | Casp6 inh | Myeloid diff | GFP autofluor
CCOC(=O)C1CCN(C(=O)/C(C)=C\c2ccccc2)CC1 | 0 | 0 | 0 | 0 | - | -
CCc1ccc(N2CC(C(=O)NCCC3=CCCCC3)CC2=O)cc1 (centres undefined) | 0 | 0 | 0 | 0 | - | -
C/C(=C/c1ccccc1)C(=O)N1CCC(C)CC1 | 0 | 0 | 0 | 0 | 0 | 0
O=C(NCc1cccnc1)NC1(C(F)(F)F)Oc2ccccc2O1 | 0 | + | 0 | - | 0 | 0
C[C@@H]1CCCCO[C@H](CN(C)S(=O)(=O)c2cccs2)[C@H](C)CN([C@@H](C)CO)C(=O)c2cc(NS(=O)(=O)c3ccc(F)cc3)ccc2O1 | - | - | - | 0 | - | -
O=C(NCc1ccc2c(c1)OCO2)C1CCN(c2ncccn2)CC1 | 0 | 0 | 0 | - | 0 | 0
O=C(C[C@@H]1C=C[C@H](NC(=O)c2ccccc2)[C@@H](CO)O1)NCc1ccncn1 | - | - | - | 0 | - | -
C[C@@H](NC(=O)C[C@H]1C=C[C@H](NC(=O)C2CCC2)[C@@H](CO)O1)c1ccccc1 | - | - | - | 0 | - | -
COc1ccc(C(=O)Cn2cc[n+](C)c2)cc1 | 0 | + | 0 | 0 | 0 | 0
Cc1cc(C)nc(-n2nc(C)cc2NC(=O)CN2CCCC(C)C2)n1 (centres undefined) | 0 | 0 | 0 | - | - | -
Cc1cc(/C=N/NC(=O)C(O)(c2ccccc2)c2ccccc2)c(C)n1-c1ccc(C(=O)O)cc1 | 0 | 0 | 0 | 0 | - | -
Cc1ccc(S(=O)(=O)N(C)C[C@@H]2OCc3cn(nn3)CCCC(=O)N([C@@H](C)CO)C[C@H]2C)cc1 | - | 0 | 0 | 0 | 0 | 0
COc1cc2c3nnc(-c4ccccc4)c-3cn(Cc3ccc(F)cc3)c2cc1OC | 0 | 0 | 0 | 0 | - | -
COc1ccc(NC(=O)Nc2ccc3c(c2)[C@@H]2C[C@@H](CC(=O)N(C)C)O[C@H](CO)[C@@H]2O3)cc1 | - | - | - | 0 | - | -
CCc1cccc(CC)c1NC(=O)NC1CCCCC1 | 0 | + | 0 | - | 0 | 0
CN(C)C(=O)C[C@@H]1C=C[C@@H](NC(=O)C2CCOCC2)[C@H](CO)O1 | - | - | - | 0 | - | -
O=C(Nc1ccc(S(=O)(=O)Nc2cnc3ccccc3n2)cc1)c1ccc(F)cc1 | 0 | 0 | 0 | 0 | - | -
CCOc1ccccc1NC(=O)NC1(C(=O)NCc2cccnc2)CCCCC1 | 0 | 0 | 0 | 0 | 0 | 0
CC(C)CC#Cc1ccc([C@@H]2[C@H]3CN(C(=O)NC4CCCCC4)CC(=O)N3[C@H]2CO)cc1 | - | - | - | 0 | - | -
CCOc1cccc(=O)c2c(C)oc(C)c12 | 0 | 0 | 0 | 0 | 0 | 0
NC(=O)c1ccc(NC(=O)c2cccc(Oc3ccccc3)c2)cc1 | 0 | 0 | 0 | 0 | - | -
CC1(C)NC(=O)N(CCCCOc2ccc(Cl)cc2)C1=O | 0 | 0 | 0 | - | 0 | 0
Cc1cccc(NC(=O)c2ccccc2SCc2ccc(F)cc2)n1 | 0 | + | 0 | 0 | 0 | 0
COc1cccc(S(=O)(=O)N[C@@H]2C=C[C@H](CC(=O)NCc3ccncc3)O[C@H]2CO)c1 | - | - | - | 0 | - | -
COc1ccc(CN(C)c2ccc(S(=O)(=O)N3CCN(C)CC3)cc2[N+](=O)[O-])cc1OC | 0 | 0 | 0 | 0 | 0 | 0
SMILES | T cell HTS | Myeloid diff MLP | Vif imaging | Casp6 inh | Myeloid diff | GFP autofluor
CO[C@@H]1CN(C)C(=O)c2ccc(NS(=O)(=O)c3ccc(Cl)cc3)cc2OC[C@@H](C)NC[C@@H]1C | - | - | - | 0 | - | -
CCCC(=O)Nc1ccc2c(c1)OC[C@@H](C)N(CC1CCCC1)C[C@@H](C)[C@@H](OC)CN(C)C2=O | - | - | - | 0 | - | -
CCN(CC)C(=O)[C@H]1C[C@H](CC(=O)NC(C)(C)C)C(=O)N2CCc3c([nH]c4cc(-c5ccco5)ccc34)[C@]12C | - | + | - | 0 | 0 | 0
CN(C)CCCN1C(=O)c2cccc3c(Br)ccc(c23)C1=O | 0 | 0 | 0 | 0 | - | -
C#CC[N+](C)(C)CCCCCCCC | 0 | 0 | 0 | 0 | 0 | 0
CCCc1nc2nc(C)c(NS(=O)(=O)c3ccc(C(C)(C)C)cc3)c(=O)n2[nH]1 | 0 | 0 | 0 | 0 | - | -
Cc1ccc(S(=O)(=O)Nc2cccc(-c3cn4ccsc4n3)c2)cc1 | 0 | 0 | 0 | - | 0 | 0
COc1ccc(CNC(=O)C[C@H]2CC[C@@H](NC(=O)Nc3ccc4c(c3)OCO4)[C@H](CO)O2)cc1 | - | - | - | 0 | - | -
